Experimental data taken from ChEMBL document CHEMBL4007461, “Synthesis, Antiviral Potency, in Vitro ADMET, and X-ray Structure of Potent CD4 Mimics as Entry Inhibitors That Target the Phe43 Cavity of HIV-1 gp120” (J Med Chem, 2017).
Converted amounts (≈) assume the structure as drawn.

Experiments:
TZM = test: (§1) Cytotoxicity against human TZM-bl cells incubated for 3 days by XTT assay; assay type: cell-based; conditions: tzm, 72 h
Outline: (§2)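 TZM-bl cells, 1 x 10^4/well, cultured overnight at 37 °C. Compounds added at graded concentrations for three days.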

[1] = tested on: Human immunodeficiency virus 1; test: Antiviral activity against HIV1 3B infected in human MT2 cells assessed as inhibition of p24 antigen production pretreated with virus for 30 mins followed by 4 days incubation with cells by sandwich ELISA based multicycle infection assay; assay type: functional, cell-based
Outline: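 MT-2 cells were infected with HIV-1 IIIB at 100 TCID50 and preincubated 30 min with graded compound concentrations. Medium was replaced next day. Supernatants were collected 4 days post-infection, lysed with equal volume 5% Triton X-100, and p24 was measured by sandwich ELISA. IC50 came from percent inhibition of p24.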

MT2 = test: Cytotoxicity against human MT2 cells incubated for 4 days by XTT assay; assay type: cell-based; conditions: mt2, 96 h, 96 h
Outline: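 Run alongside the MT-2 multicycle infection assay. Compound at graded concentrations mixed with an equal volume of MT-2 cells (10^5 cells/ml). Medium replaced next day and culture continued four days.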

[2] = Inhibition of HIV1 HXB2 gp120-mediated cell to cell fusion using human MAGI-CCR5 cells as indicator cells and Env/Tat-expressing HL2/3 cells as effector cells preincubated with MAGI-CCR5 cells for 1 hr followed by HL2/3 cells addition by beta-galactosidase reporter gene assay; conditions: Human immunodeficiency virus 1, HXB2
[3] = Inhibition of HIV1 reverse transcriptase by colorimetric assay; design: species or system Human immunodeficiency virus 1
Outline: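 HIV-1 reverse transcriptase activity measured with a commercial colorimetric reverse transcriptase kit, following the maker's instructions.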

[4] = Aqueous solubility of the compound at 1 to 100 uM in PBS at pH 7.4 after 2 hrs by turbidimetric analysis; assay type: physicochemical
Outline: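 DMSO stocks diluted 1:100 into phosphate-buffered saline pH 7.4, giving 1, 3, 10, 30 and 100 µM final in 1% DMSO. Seven replicate wells per concentration, incubated 2 h at 37 °C, absorbance read at 620 nm. Solubility taken as the concentration giving absorbance above the 1% DMSO vehicle.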

[5] = Apparent permeability from apical to basolateral side in human Caco2 cells at 10 uM at pH 7.4 by LC-MS/MS analysis; assay type: ADME, cell-based; conditions: Caco-2, pH 7.4
Outline: (§3)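 Caco-2 cells, passage 40-60, seeded on Transwell inserts at 1 x 10^5 cells/cm2 and grown 20 days in DMEM. Monolayers equilibrated 40 min in HBSS. Donor: compound at 10 µM final, 1% DMSO, in HBSS pH 7.4 with lucifer yellow as integrity marker. Sampled at 120 min, A-B and B-A, in duplicate, by LC-MS/MS. Papp = (dQ/dt)/(C0 × A); efflux ratio = Papp(B-A)/Papp(A-B).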

[6] = Apparent permeability from basolateral to apical side in human Caco2 cells at 10 uM at pH 7.4 by LC-MS/MS analysis; assay type: ADME, cell-based; conditions: Caco-2, pH 7.4; outline: as §3
[7] = Metabolic stability in human liver microsomes assessed as compound remaining at 45 mins in presence of NADPH by LC-MS/MS analysis; assay type: ADME, microsome; conditions: read-out: Stability
[8] = Intrinsic clearance in human liver microsomes assessed per mg protein in presence of NADPH by LC-MS/MS analysis; assay type: ADME, microsome; conditions: read-out: CLH
[9] = Unbound fraction in human plasma at 5 uM by LC-MS/MS based equilibrium dialysis; assay type: ADME, cell-free
Cytochrome P450 2C19 = Cytochrome P450 2C19 (Homo sapiens, UniProt P33261); test: Inhibition of CYP2C19 in human liver microsomes using mephenytoin as substrate after 60 mins in presence of NADPH by LC-MS/MS analysis; assay type: ADME
Chain of Cytochrome P450 2C19 (P33261 whole entry): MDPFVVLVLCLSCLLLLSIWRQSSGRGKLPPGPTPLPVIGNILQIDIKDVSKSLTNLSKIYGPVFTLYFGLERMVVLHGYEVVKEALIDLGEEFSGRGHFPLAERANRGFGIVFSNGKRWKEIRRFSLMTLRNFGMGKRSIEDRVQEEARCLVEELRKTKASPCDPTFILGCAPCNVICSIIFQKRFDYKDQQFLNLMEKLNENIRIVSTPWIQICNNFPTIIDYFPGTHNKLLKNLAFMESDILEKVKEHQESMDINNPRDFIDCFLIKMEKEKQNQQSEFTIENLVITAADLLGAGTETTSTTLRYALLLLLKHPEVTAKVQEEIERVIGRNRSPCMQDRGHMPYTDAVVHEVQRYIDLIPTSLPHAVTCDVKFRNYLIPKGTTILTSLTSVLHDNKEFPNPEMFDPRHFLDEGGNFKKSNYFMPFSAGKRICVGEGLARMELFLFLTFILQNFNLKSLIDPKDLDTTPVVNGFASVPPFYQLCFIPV

Cytochrome P450 3A4 = Cytochrome P450 3A4 (Homo sapiens, UniProt P08684); test: Inhibition of CYP3A4 in human liver microsomes using midazolam as substrate after 5 mins in presence of NADPH by LC-MS/MS analysis; assay type: ADME
Chain of Cytochrome P450 3A4 (P08684 whole entry): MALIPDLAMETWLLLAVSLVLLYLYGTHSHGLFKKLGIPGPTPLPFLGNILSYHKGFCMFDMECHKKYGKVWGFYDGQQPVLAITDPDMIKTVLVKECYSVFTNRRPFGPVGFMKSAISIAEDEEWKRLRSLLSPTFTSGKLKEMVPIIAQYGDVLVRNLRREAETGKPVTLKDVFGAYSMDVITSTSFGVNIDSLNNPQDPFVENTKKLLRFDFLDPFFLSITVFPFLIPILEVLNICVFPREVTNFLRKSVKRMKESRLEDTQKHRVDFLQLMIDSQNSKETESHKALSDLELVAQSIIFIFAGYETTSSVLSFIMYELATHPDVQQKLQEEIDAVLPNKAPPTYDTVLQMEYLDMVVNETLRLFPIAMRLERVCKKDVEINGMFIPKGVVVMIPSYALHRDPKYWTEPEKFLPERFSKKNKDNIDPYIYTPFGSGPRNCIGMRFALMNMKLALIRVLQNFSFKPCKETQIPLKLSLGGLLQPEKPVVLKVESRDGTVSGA

Cytochrome P450 2D6 = Cytochrome P450 2D6 (Homo sapiens, UniProt P10635); test: Inhibition of CYP2D6 in human liver microsomes using dextromethorphan as substrate after 5 mins in presence of NADPH by LC-MS/MS analysis; assay type: ADME
Chain of Cytochrome P450 2D6 (P10635 whole entry): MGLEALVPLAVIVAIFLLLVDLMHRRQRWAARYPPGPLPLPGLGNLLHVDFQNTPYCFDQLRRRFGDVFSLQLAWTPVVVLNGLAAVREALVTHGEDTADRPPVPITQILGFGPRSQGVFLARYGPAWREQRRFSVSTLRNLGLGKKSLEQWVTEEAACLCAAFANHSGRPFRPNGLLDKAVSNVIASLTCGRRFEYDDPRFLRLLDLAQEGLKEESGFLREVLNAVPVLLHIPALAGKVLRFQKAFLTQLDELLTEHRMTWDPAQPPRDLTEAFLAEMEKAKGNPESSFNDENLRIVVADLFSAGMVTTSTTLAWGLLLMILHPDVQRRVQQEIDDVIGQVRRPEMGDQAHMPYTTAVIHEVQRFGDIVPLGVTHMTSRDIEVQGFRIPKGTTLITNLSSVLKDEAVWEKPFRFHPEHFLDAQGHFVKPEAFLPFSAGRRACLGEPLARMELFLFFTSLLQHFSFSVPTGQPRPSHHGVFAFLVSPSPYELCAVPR

Cytochrome P450 2C9 = Cytochrome P450 2C9 (Homo sapiens, UniProt P11712); test: Inhibition of CYP2C9 in human liver microsomes using tolbutamide as substrate after 60 mins in presence of NADPH by LC-MS/MS analysis; assay type: ADME
Chain of Cytochrome P450 2C9 (P11712 whole entry): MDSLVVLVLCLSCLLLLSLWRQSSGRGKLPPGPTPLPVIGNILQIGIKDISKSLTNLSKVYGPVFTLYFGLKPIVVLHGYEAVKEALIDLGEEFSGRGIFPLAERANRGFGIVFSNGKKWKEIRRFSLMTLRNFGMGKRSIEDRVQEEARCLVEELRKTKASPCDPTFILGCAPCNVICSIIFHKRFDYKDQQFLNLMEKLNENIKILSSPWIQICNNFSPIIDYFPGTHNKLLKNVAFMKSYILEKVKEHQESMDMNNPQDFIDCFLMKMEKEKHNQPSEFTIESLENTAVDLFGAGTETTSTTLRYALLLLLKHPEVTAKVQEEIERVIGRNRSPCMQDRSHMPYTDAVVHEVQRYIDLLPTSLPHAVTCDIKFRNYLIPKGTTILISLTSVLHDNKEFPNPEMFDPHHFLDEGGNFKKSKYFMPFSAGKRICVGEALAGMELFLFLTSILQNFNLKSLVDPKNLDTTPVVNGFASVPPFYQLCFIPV

[10] = Inhibition of CYP1A in human liver microsomes using ethoxyresorufin as substrate after 5 mins in presence of NADPH by LC-MS/MS analysis
[11] = biological target: Voltage-gated inwardly rectifying potassium channel KCNH2 (Homo sapiens, UniProt Q12809); test: Inhibition of human ERG expressed in CHO cells by patch clamp electrophysiology assay; assay type: cell-based
Chain of Voltage-gated inwardly rectifying potassium channel KCNH2 (Q12809 whole entry): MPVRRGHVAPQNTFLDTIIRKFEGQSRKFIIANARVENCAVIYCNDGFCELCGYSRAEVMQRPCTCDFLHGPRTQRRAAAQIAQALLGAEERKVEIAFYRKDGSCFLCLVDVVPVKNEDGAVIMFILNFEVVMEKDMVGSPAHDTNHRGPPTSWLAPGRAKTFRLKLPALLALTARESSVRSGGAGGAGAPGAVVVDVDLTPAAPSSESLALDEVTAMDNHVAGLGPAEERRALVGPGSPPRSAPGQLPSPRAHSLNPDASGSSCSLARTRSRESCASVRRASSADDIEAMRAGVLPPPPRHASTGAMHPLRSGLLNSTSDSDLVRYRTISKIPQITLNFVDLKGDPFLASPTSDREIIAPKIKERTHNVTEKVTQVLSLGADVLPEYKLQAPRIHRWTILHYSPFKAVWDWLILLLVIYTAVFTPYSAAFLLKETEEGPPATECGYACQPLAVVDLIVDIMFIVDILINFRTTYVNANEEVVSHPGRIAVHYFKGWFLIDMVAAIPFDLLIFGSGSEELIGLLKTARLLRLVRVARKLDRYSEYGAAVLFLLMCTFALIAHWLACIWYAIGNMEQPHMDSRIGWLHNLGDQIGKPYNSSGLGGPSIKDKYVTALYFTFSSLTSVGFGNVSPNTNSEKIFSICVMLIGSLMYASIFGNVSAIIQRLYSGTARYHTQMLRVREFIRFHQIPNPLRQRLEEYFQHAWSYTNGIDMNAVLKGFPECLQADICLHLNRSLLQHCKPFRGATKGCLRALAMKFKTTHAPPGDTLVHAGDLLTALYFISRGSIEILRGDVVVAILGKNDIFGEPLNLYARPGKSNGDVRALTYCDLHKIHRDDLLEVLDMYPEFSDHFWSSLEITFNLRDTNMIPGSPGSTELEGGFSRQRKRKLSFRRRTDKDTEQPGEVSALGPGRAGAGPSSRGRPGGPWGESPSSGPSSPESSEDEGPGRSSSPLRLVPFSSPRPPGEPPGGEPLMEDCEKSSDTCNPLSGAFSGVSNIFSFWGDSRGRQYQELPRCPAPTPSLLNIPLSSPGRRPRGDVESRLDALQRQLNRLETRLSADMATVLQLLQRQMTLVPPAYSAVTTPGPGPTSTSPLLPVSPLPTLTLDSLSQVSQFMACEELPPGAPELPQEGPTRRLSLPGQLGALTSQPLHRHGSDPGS

[12] = tested on: Vesicular stomatitis virus; test: Antiviral activity against G-glycoprotein expressing VSV; assay type: functional
Outline: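 VSV-G pseudovirus made in HEK293T cells from pVPack-VSV-G, MLV gag-pol pVPack-GP and pFB-luc plasmids. Virus was preincubated 30 min with graded compound concentrations, then added to U87-CD4-CXCR4 cells (1 x 10^4/well, plated overnight).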

[13] = tested on: Human immunodeficiency virus 1; test: Antiviral activity against ENV pseudotyped CCR5-tropic HIV1 p1054.TC4.1499; assay type: functional
[14] = tested on: Human immunodeficiency virus 1; test: Antiviral activity against ENV pseudotyped CCR5-tropic HIV1 p9014_01.TBI.4769; assay type: functional; conditions: Human immunodeficiency virus 1, p9014_01.TBI.4769
Outline: (§4)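 Env-pseudotyped viruses made by co-transfecting HEK293T cells with an Env-deleted pSG3 backbone (8 µg) and an Env-expression plasmid (8 µg). Supernatants were harvested 2 days after transfection, filtered, titered and stored at −80 °C. They were used for single-cycle infection, and IC50 was taken from percent inhibition.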

[15] = tested on: Human immunodeficiency virus 1; test: Antiviral activity against ENV pseudotyped CCR5-tropic HIV1 p9021_14.B2.4571; assay type: functional; conditions: Human immunodeficiency virus 1, p9021_14.B2.4571
[16] = tested on: Human immunodeficiency virus 1; test: Antiviral activity against ENV pseudotyped CCR5-tropic HIV1 subtype C 25711-2, clone 4; assay type: functional; conditions: Human immunodeficiency virus 1, subtype C 25711-2, clone 4
[17] = tested on: Human immunodeficiency virus 1; test: Antiviral activity against ENV pseudotyped CCR5-tropic HIV1 subtype C 225925-2, clone 22; assay type: functional; conditions: Human immunodeficiency virus 1, subtype C 225925-2, clone 22; outline: as §4
[18] = tested on: Human immunodeficiency virus 1; test: Antiviral activity against ENV pseudotyped CCR5-tropic HIV1 subtype D QA013.70I.ENV.M12; assay type: functional; conditions: Human immunodeficiency virus 1, subtype D QA013.70I.ENV.M12; outline: as §4
[19] = tested on: Human immunodeficiency virus 1
[20] = tested on: Human immunodeficiency virus 1; remark: listed apart in the source
[21] = tested on: Human immunodeficiency virus 1; test: microbe, parasite or virus in culture; conditions: Human immunodeficiency virus 1, subtype D/A BF535.W6M.ENV.A1
[22] = tested on: Human immunodeficiency virus 1; test: microbe, parasite or virus in culture; conditions: Human immunodeficiency virus 1, subtype C Du 172, clone 17
[23] = tested on: Human immunodeficiency virus 1; test: microbe, parasite or virus in culture; conditions: Human immunodeficiency virus 1, subtype C ZM109F.PB4
[24] = tested on: Human immunodeficiency virus 1; test: microbe, parasite or virus in culture; conditions: Human immunodeficiency virus 1, subtype C CAP210.2.00.E8
[25] = tested on: Human immunodeficiency virus 1; test: microbe, parasite or virus in culture; conditions: Human immunodeficiency virus 1, subtype C 6055-2, clone 3
[26] = tested on: Human immunodeficiency virus 1; test: microbe, parasite or virus in culture; conditions: Human immunodeficiency virus 1, subtype C QB099.391 M.ENV.B1
[27] = tested on: Human immunodeficiency virus 1; test: microbe, parasite or virus in culture; conditions: Human immunodeficiency virus 1, subtype A/G CRF02_AG clone 263
[28] = tested on: Human immunodeficiency virus 1; test: microbe, parasite or virus in culture; conditions: Human immunodeficiency virus 1, subtype B p1058_11.B11.1550
[29] = tested on: Human immunodeficiency virus 1; test: microbe, parasite or virus in culture; conditions: Human immunodeficiency virus 1, subtype A/E CRF01_AE clone 269
[30] = as §1; assay type: cell-based; conditions: TZM-bl cells; outline: as §2
[31] = tested on: Human immunodeficiency virus 1; test: Antiviral activity against ENV pseudotyped CCR5-tropic HIV1 subtype D QD435.100M.ENV.A4; assay type: functional; conditions: Human immunodeficiency virus 1, subtype D QD435.100M.ENV.A4; outline: as §4
[32] = tested on: Human immunodeficiency virus 1; test: Antiviral activity against ENV pseudotyped CCR5-tropic HIV1 subtype C 6936-2, clone 21; assay type: functional; conditions: Human immunodeficiency virus 1, subtype C 6936-2, clone 21; outline: as §4
[33] = tested on: Human immunodeficiency virus 1; test: Antiviral activity against ENV pseudotyped CCR5-tropic HIV1 subtype D QD435.100M.ENV.E1; assay type: functional; conditions: Human immunodeficiency virus 1, subtype D QD435.100M.ENV.E1
[34] = tested on: Human immunodeficiency virus 1; test: microbe, parasite or virus in culture; conditions: Human immunodeficiency virus 1, subtype C Du422, clone 1
[35] = tested on: Human immunodeficiency virus 1; test: microbe, parasite or virus in culture; conditions: Human immunodeficiency virus 1, subtype A/G CRF02_AG clone 278
[36] = tested on: Human immunodeficiency virus 1; test: microbe, parasite or virus in culture; conditions: Human immunodeficiency virus 1, AC10.0, clone 29
[37] = tested on: Human immunodeficiency virus 1; test: microbe, parasite or virus in culture; conditions: Human immunodeficiency virus 1, pCAAN5342 clone A2
[38] = tested on: Human immunodeficiency virus 1; test: microbe, parasite or virus in culture; conditions: Human immunodeficiency virus 1, subtype A QB726.70M.ENV.C4
[39] = tested on: Human immunodeficiency virus 1; test: microbe, parasite or virus in culture; conditions: Human immunodeficiency virus 1, subtype A2/D QG393.60M.ENV.B8
[40] = tested on: Human immunodeficiency virus 1; test: Antiviral activity against HIV1 HXB2 pseudovirus infected in human TZM-bl cells assessed as inhibition of viral entry treated 4 hrs post infection measured after 48 hrs by luciferase reporter gene assay; assay type: functional

Structure (SMILES)	CC50 (MT2) [µM]	IC50 [2] [µM]	IC50 [3] [µM]	solubility kinetic at 2 h [4] [µM]	Papp A→B at 10 µM [5] [×10⁻⁶ cm/s]	Papp B→A at 10 µM [6] [×10⁻⁶ cm/s]	remaining at […] [7] [%]	microsomal CLint [8] [µL/min/mg]	fraction unbound at 5 µM [9]	IC50 (Cytochrome P450 2C19) [µM]	IC50 (Cytochrome P450 3A4) [µM]	IC50 (Cytochrome P450 2D6) [µM]	IC50 (Cytochrome P450 2C9) [µM]	IC50 [10] [µM]	IC50 [11] [µM]	IC50 [12] [µM]	IC50 [15] [µM]	IC50 [16] [µM]	IC50 [17] [µM]	IC50 [18] [µM]	further results
Cc1ccc(-c2ccc(C(=O)NC(CN)c3ncc(CO)s3)[nH]2)cc1F (stereo in doubt)	38	8.3	7.2	> 100	2.56	19.5	101	< 10	0.04	> 25	> 25	> 25	> 25	8.01	9.98	42.9	0.22	0.3	0.34	0.24	CC50 (TZM): 38.8 µM; IC50 [1]: 0.76 µM; IC50 [13]: 0.4 µM; IC50 [14]: 0.31 µM; IC50 [19]: 0.4 µM; IC50 [20]: 0.4 µM; IC50 [21]: 0.55 µM; IC50 [22]: 0.62 µM; IC50 [23]: 0.2 µM; IC50 [24]: 0.49 µM; IC50 [25]: 0.22 µM; IC50 [26]: 0.35 µM; IC50 [27]: 0.5 µM; IC50 [28]: 0.28 µM; IC50 [29]: 0.3 µM
NCC(NC(=O)c1ccc(-c2cc(F)c(Cl)c(F)c2)[nH]1)c1ncc(CO)s1 (stereo in doubt)	37	13.3	8.4	65 (≈ 26.8 µg/mL)	1.17	17.2	97.4	< 10	0.1	> 25	> 25	> 25	> 25	> 25	14.1	26	0.31	0.52	0.33	0.5	CC50 at 72 h [30]: 39.5 µM; IC50 ([13]; Human immunodeficiency virus 1, p1054.TC4.1499): 0.65 µM; IC50 [31]: 0.32 µM; IC50 [32]: 0.31 µM; IC50 [33]: 0.5 µM; IC50 [21]: 0.94 µM; IC50 [34]: 0.32 µM; IC50 [26]: 0.51 µM; IC50 [27]: 0.6 µM; IC50 [35]: 0.5 µM; IC50 [36]: 0.5 µM; IC50 [37]: 0.6 µM; IC50 [38]: 0.51 µM; IC50 [39]: 0.27 µM
Cc1cn([C@H]2C[C@H](N=[N+]=[N-])[C@@H](CO)O2)c(=O)[nH]c1=O [ZIDOVUDINE]	–	–	–	–	–	–	–	–	–	–	–	–	–	–	–	–	–	–	–	–	inhibition (INH) [40]: 50%
